Bioassay records: PubChem BioAssay, The Scripps Research Institute Molecular Screening Center
The list is not random: actives were taken first. Their share in the collection is about 2.4%.
VIM-2 inh: blocks Pseudomonas aeruginosa VIM-2 metallo-beta-lactamase | purified VIM-2, nitrocefin hydrolysis, epi-absorbance fluorescence | inhibition, % at 5.6 µM | actives 0.89% (n = 290,000);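 active means inhibition above the mean of all tested compounds plus 3 SD, cutoff set per screening run, cut at about 7.5% in these data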;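 further: red hydrolysis product quenches plate fluorescence so inhibitors raise well fluorescence; 0% = enzyme with DMSO and 100% = DMSO without enzyme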
M18AAP inhibitor: blocks P. falciparum M18 aspartyl aminopeptidase. recombinant PfM18AAP, H-Glu-NHMec fluorogenic cleavage. inhibition, % at 7.35 µM. actives 1.2% (n = 290,000). AID 1822;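 active means inhibition above the campaign mean inhibition over all tested compounds plus 3 SD, cut at about 28% in these data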;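 further: 0% = plate median of test compound wells and 100% = 2 mM ZnCl2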
sPLA2-III inh: Inhibits HGIII-sPLA2 liposome hydrolysis, primary screen; inhibition, % at 12.2 µM; Q9NZ20; actives 0.56% (n = 370,000); QFRET BODIPY PC-A2 liposome hydrolysis, fluorescence;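 active means inhibition above mean plus 3 SD of compounds lying within the high and low control bounds, cut at about 19% in these data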;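 further: 0% = median of test compound wells and 100% = no enzyme DMSO wells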
Target sequence (Q9NZ20 whole entry, looked up): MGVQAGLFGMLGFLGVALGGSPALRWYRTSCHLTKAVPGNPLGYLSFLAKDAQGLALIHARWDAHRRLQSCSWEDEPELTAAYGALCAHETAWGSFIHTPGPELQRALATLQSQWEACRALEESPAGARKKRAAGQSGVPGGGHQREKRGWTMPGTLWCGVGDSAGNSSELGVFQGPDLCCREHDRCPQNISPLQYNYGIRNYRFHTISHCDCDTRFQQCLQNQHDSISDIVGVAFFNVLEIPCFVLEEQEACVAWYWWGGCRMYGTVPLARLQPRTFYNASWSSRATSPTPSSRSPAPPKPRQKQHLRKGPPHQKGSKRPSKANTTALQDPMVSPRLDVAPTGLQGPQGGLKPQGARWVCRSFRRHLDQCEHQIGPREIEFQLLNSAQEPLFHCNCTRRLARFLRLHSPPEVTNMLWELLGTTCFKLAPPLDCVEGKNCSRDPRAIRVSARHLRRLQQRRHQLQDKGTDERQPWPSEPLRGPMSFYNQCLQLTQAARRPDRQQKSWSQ
IMP-1 inhibitor: inhibitors of Pseudomonas aeruginosa IMP-1 metallo-beta-lactamase; purified IMP-1, nitrocefin hydrolysis, epi-absorbance fluorescence; inhibition, % at 5.6 µM; actives 0.45% (n = 290,000); AID 1556;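 active means inhibition above the mean plus 3 SD of all compounds in the same screening run, cut at about 4.5% in these data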;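 further: 0% = IMP-1 with DMSO and 100% = DMSO wells lacking enzyme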
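Test system: recombinant IMP-1 enzyme, purified / Medium: HEPES buffer pH 7.1 with ZnSO4 and Brij 35 / Doses: single dose, 5.6 µM / Times: 25 °C, 15 min preincubation, 25 min reaction / Detection: Epi-absorbance via hydrolysed-nitrocefin quenching of white-plate fluorescence, 480/530 nm, EDTA stop / Evaluation: percent inhibition from optical density relative to buffer-blank wells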
* = called active by the depositor.

What do the screens show for `CCN(CC)c1ccc(C=NNC(=O)Cc2cc(=O)[nH][nH]2)c(O)c1`?
sPLA2-III inh: -1

Results for CN(C)CCP(=O)(c1ccccc1)c1ccccc1 ?
VIM-2 inh: 0; M18AAP inhibitor: -5; sPLA2-III inh: -3; IMP-1 inhibitor: 0

Results for CCC(C)Nc1nc(-c2ccccn2)nc2ccccc12 (stereo not given) ?
VIM-2 inh: 8.2*; M18AAP inhibitor: 1; sPLA2-III inh: 4; IMP-1 inhibitor: 3

What do the screens show for `Oc1cc2c(cc1O)[C@@H](c1ccccc1)CNCC2`?
VIM-2 inh: -2; M18AAP inhibitor: 83*; sPLA2-III inh: -12; IMP-1 inhibitor: -2

Results for C[C@@H]1COc2cc(Br)ccc2S(=O)(=O)N1Cc1cn(CC2CCCCC2)nn1 ?
sPLA2-III inh: 2

What do the screens show for `Cc1ccc(S(=O)(=O)/N=C2/NC(=O)/C(=C/c3cc([N+](=O)[O-])ccc3O)S2)cc1`?
VIM-2 inh: -1; M18AAP inhibitor: 30*; sPLA2-III inh: -37; IMP-1 inhibitor: 2

What do the screens show for `CCN1CCN(CC(=O)Nc2c(OC)cccc2OC)CC1`?
VIM-2 inh: -3; M18AAP inhibitor: 6; sPLA2-III inh: 3; IMP-1 inhibitor: 5.5*

Results for C(=N/N1CCN(c2ccccc2)CC1)/c1ccco1 ?
sPLA2-III inh: 0

What do the screens show for `Cc1ccc(N2C(N)=C(C#N)C(c3cccs3)C3=C2CC(C)(C)CC3=O)cc1` (stereo not given)?
VIM-2 inh: -6; M18AAP inhibitor: -3; sPLA2-III inh: 7; IMP-1 inhibitor: -3

How did Oc1ccc(C23CC4CC(CC(C4)C2)C3)cc1O do in these assays?
VIM-2 inh: -2; M18AAP inhibitor: 90*; sPLA2-III inh: -10; IMP-1 inhibitor: -5

Results for CC(C)(C)NC(=O)C(=O)N/N=C/c1ccc(Br)cc1 ?
VIM-2 inh: 0; M18AAP inhibitor: -7; sPLA2-III inh: 8; IMP-1 inhibitor: -2

How did O=C(N/N=C/c1cccs1)c1cc(-c2ccc(Cl)s2)[nH]n1 do in these assays?
VIM-2 inh: -1; M18AAP inhibitor: 6; sPLA2-III inh: -9; IMP-1 inhibitor: -4

Results for COC(=O)C1CN(Cc2ccc(Cl)cc2)CCS(=O)(=O)N1Cc1cn(Cc2ccc(Cl)cc2)nn1 (stereo not given) ?
sPLA2-III inh: -14

Results for Fc1cccc(/C=N/Nc2ncnc3nc[nH]c23)c1 ?
VIM-2 inh: 4; M18AAP inhibitor: 30*; sPLA2-III inh: -5; IMP-1 inhibitor: 0

How did COc1ccc(CNCC#Cc2ccccc2)cc1 do in these assays?
sPLA2-III inh: -1

What do the screens show for `Fc1ccc(Br)cc1C1C=C(c2ccc(Br)s2)Nc2ncnn21` (stereo not given)?
VIM-2 inh: -3; M18AAP inhibitor: 39*; IMP-1 inhibitor: -3

How did CCCc1ccc(O)c(N=Cc2cc(Br)cc(OCC)c2O)c1 do in these assays?
VIM-2 inh: -2; M18AAP inhibitor: 19; sPLA2-III inh: -5; IMP-1 inhibitor: 5.5*

What do the screens show for `CC1=NN(C(=O)c2ccc(C)o2)C(O)(c2ccccc2)C1` (stereo not given)?
VIM-2 inh: -1; M18AAP inhibitor: -18; sPLA2-III inh: -3; IMP-1 inhibitor: 46*

Results for CSc1nnc2c(n1)OC(C)=Nc1ccccc1-2 ?
VIM-2 inh: 11*; M18AAP inhibitor: 3; sPLA2-III inh: 3; IMP-1 inhibitor: -2

How did O=C(CCCSc1nnc(-c2cccs2)n1CC1CCCO1)c1ccccc1 (stereo not given) do in these assays?
VIM-2 inh: 9.7*; M18AAP inhibitor: -5; sPLA2-III inh: 1; IMP-1 inhibitor: -8

How did O=C(NCC1COc2ccccc2O1)c1ccc(NC(=O)c2cccc(F)c2)cc1 (stereo not given) do in these assays?
sPLA2-III inh: -3

How did CCNC(=O)C1CCCN(C(=O)Cc2ccc3ccccc3c2)CC1 (stereo not given) do in these assays?
sPLA2-III inh: 8

What do the screens show for `CCOCCCNC(=O)c1cc2c(=O)n(CC)c3ccccc3c2s1`?
VIM-2 inh: 7.9*; M18AAP inhibitor: -4; sPLA2-III inh: 1; IMP-1 inhibitor: -2

How did CCOc1cccc(C(=O)N/N=C/c2coc3ccccc3c2=O)c1 do in these assays?
VIM-2 inh: -5; M18AAP inhibitor: -7; sPLA2-III inh: -8; IMP-1 inhibitor: 5.5*

How did CCN(C(=O)CN1CCN(c2ccccc2O)CC1)c1c(N)n(Cc2ccccc2)c(=O)[nH]c1=O do in these assays?
VIM-2 inh: -4; M18AAP inhibitor: 28*; sPLA2-III inh: 1; IMP-1 inhibitor: 0
